Measured values taken from ChEMBL document CHEMBL4373708 (J Med Chem, 2019).
Active and inactive are the calls of the source. The rule behind the calls is not given here.

How the values were obtained:
[1] = Cmax in mouse at 10 mg/kg, ip by LC-MS analysis; assay type: ADME, organism-based; set-up: dose 10 mg/kg, route intraperitoneal; details: in vivo
Method in brief: (§1)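 Single intraperitoneal or oral dose in mice at 5 mg/kg (vehicle: saline with 5% DMSO and 10% Kolliphor HS 15) or 10 mg/kg (vehicle: PBS with 5% DMSO and 20% (2-hydroxypropyl)-β-cyclodextrin). Blood taken by retroorbital puncture at set times, serum separated by centrifugation at 4000 g for 20 min at 24 °C, compound quantified by LC/MS.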

[2] = molecular target: T1, Pendrin (Mus musculus) (UniProt Q9R155); assay: Inhibition of mouse slc26a4 expressed in FRT cells co-expressing EYFP-H148Q/I152L/F46L assessed as reduction in protein-mediated chloride/iodide exchange at 10 uM preincubated for 10 mins followed by NaI-substituted PBS addition and measured by YFP-based fluorescence assay; assay type: cell-based
T1 sequence (whole entry): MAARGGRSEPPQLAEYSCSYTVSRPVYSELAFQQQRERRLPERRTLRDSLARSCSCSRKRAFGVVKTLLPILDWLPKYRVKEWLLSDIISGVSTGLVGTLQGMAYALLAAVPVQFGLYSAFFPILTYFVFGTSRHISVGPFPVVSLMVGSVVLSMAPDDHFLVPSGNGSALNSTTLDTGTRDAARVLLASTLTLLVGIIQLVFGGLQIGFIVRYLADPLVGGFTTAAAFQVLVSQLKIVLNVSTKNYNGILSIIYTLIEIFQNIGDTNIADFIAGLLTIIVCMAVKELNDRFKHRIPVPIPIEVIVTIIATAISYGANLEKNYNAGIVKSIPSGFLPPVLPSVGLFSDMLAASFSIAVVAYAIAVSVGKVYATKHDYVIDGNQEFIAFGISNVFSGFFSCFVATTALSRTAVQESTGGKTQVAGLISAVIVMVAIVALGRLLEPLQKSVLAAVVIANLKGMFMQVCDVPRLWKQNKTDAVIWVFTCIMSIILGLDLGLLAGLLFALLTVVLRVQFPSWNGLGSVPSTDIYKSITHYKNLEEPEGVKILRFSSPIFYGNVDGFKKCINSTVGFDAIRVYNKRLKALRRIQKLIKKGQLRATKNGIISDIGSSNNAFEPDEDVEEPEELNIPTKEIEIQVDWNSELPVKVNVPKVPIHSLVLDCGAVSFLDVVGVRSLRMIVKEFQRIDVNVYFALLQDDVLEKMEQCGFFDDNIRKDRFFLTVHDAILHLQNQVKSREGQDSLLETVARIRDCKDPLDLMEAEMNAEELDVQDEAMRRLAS
Method in brief: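 FRT cells expressing the given slc26 transporter plus EYFP-H148Q/I152L/F46L were preincubated 10 min with 0 or 10 µM compound in PBS. Iodide-substituted PBS was then added (140 mM NaCl replaced by NaI). The rate of YFP fluorescence quenching gave chloride/iodide exchange.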

[3] = Drug level in mouse serum at 10 mg/kg, po or ip measured after 72 hrs by LC-MS analysis; assay type: ADME, organism-based; details: read-out: Drug uptake; method in brief: as §1
[4] = Tmax in mouse at 10 mg/kg, ip by LC-MS analysis; assay type: ADME, organism-based; details: in vivo; method in brief: as §1
[5] = Tmax in mouse at 10 mg/kg, po by LC-MS analysis; assay type: ADME, organism-based; details: in vivo; method in brief: as §1
[6] = Toxicity in CD-1 mouse assessed as effect on fecal pellet number at 10 mg/kg, po administered via gavage for 1 hr; assay type: organism-based; details: in vivo
Method in brief: (§2)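 Female CD1 mice aged 8–10 weeks without loperamide: 10 mg/kg compound or vehicle (PBS with 5% DMSO and 20% (2-hydroxypropyl)-β-cyclodextrin) by gavage, 1 h before ip injection of loperamide vehicle (5% ethanol in PBS). Mice were caged singly in metabolic cages and stool collected 3 h for weight, pellet count and water content (dried 80 °C, 24 h).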

[7] = test system: Mus musculus; assay: Anti-absorptive activity in loperamide-induced CD-1 mouse model of constipation assessed as improvement in fecal pellet number at 3 mg/kg, po administered via gavage for 1 hr prior to loperamide challenge and measured after 3 hrs; assay type: functional, organism-based
Method in brief: (§3)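 Mice were held singly in metabolic cages with food and water. Stool was collected 3 h for weight and pellet count; water content = (wet−dry)/wet after drying 24 h at 80 °C. 5-8 mice/group, one-way ANOVA with Newman-Keuls.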

[8] = test system: Mus musculus; assay: Anti-absorptive activity in loperamide-induced CD-1 mouse model of constipation assessed as improvement in stool weight at 3 mg/kg, po administered via gavage for 1 hr prior to loperamide challenge and measured after 3 hrs; assay type: functional, organism-based; method in brief: as §3
[9] = AUC in mouse at 10 mg/kg, ip by LC-MS analysis; assay type: ADME, organism-based; details: in vivo; method in brief: as §1
[10] = test system: Mus musculus; assay: Anti-absorptive activity in loperamide-induced CD-1 mouse model of constipation assessed as stool hydration at 1 mg/kg, po administered via gavage for 1 hr prior to loperamide challenge and measured after 3 hrs relative to control; assay type: functional; method in brief: as §3
[11] = Cmax in mouse at 10 mg/kg, po by LC-MS analysis; assay type: ADME, organism-based; set-up: dose 10 mg/kg, route oral; details: in vivo; method in brief: as §1
[12] = test system: Mus musculus; assay: Anti-absorptive activity in loperamide-induced CD-1 mouse model of constipation assessed as improvement in stool water content at 3 mg/kg, po administered via gavage for 1 hr prior to loperamide challenge and measured after 3 hrs; assay type: functional, organism-based; method in brief: as §3
[13] = AUC in mouse at 10 mg/kg, po by LC-MS analysis; assay type: ADME, organism-based; details: in vivo; method in brief: as §1
[14] = Toxicity in CD-1 mouse assessed as effect on stool water content at 10 mg/kg, po administered via gavage for 1 hr; assay type: organism-based; details: in vivo; method in brief: as §2
[15] = Toxicity in CD-1 mouse assessed as effect on stool weight at 10 mg/kg, po administered via gavage for 1 hr; assay type: organism-based; details: in vivo; method in brief: as §2
[16] = test system: Mus musculus; assay: Anti-absorptive activity in loperamide-induced CD-1 mouse model of constipation assessed as improvement in stool weight at 5 mg/kg, po administered via gavage for 1 hr prior to loperamide challenge and measured after 3 hrs; assay type: functional, organism-based
Method in brief: (§4)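 Female CD1 mice aged 8–10 weeks were gavaged with 5 mg/kg compound or vehicle 1 h before ip loperamide (0.3 mg/kg in 5% ethanol/PBS). Mice were kept singly in metabolic cages and stool collected for 3 h. Total weight and pellet number were recorded; water content = (wet−dry)/wet after drying at 80 °C for 24 h. Mean ± S.E.M., 4-6 mice per group.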

[17] = Cmax in mouse at 5 mg/kg, ip by LC-MS analysis; assay type: ADME, organism-based; set-up: dose 5 mg/kg, route intraperitoneal; details: in vivo; method in brief: as §1
[18] = Tmax in mouse at 5 mg/kg, po by LC-MS analysis; assay type: ADME, organism-based; details: in vivo; method in brief: as §1
[19] = AUC in mouse at 5 mg/kg, po by LC-MS analysis; assay type: ADME, organism-based; details: in vivo; method in brief: as §1
[20] = AUC in mouse at 5 mg/kg, ip by LC-MS analysis; assay type: ADME, organism-based; details: in vivo; method in brief: as §1
[21] = test system: Mus musculus; assay: Anti-absorptive activity in loperamide-induced CD-1 mouse model of constipation assessed as improvement in stool water content at 5 mg/kg, po administered via gavage for 1 hr prior to loperamide challenge and measured after 3 hrs; assay type: functional, organism-based; method in brief: as §4
[22] = Drug uptake in mouse serum at 5 mg/kg, po or ip measured after 16 hrs by LC-MS analysis; assay type: ADME, organism-based; details: in vivo; method in brief: as §1
[23] = Tmax in mouse at 5 mg/kg, ip by LC-MS analysis; assay type: ADME, organism-based; details: in vivo; method in brief: as §1
[24] = test system: Mus musculus; assay: Anti-absorptive activity in loperamide-induced CD-1 mouse model of constipation assessed as improvement in fecal pellet number at 5 mg/kg, po administered via gavage for 1 hr prior to loperamide challenge and measured after 3 hrs; assay type: functional, organism-based; method in brief: as §4

Cc1c(CC(=O)O)c(=O)oc2c(C)c(OCc3cccc(I)c3)ccc12
Cmax [1]: 29.1 µM
inhibition [2]: inactive
concentration at 72 h [3]: 1 µM
Tmax [4]: 30 min
Tmax [5]: 390 min
Activity [6]: Non-Toxic
Activity [7]: Active
Activity [8]: Active
AUC [9]: 331 µM·h
Activity [10]: >50%
Cmax [11]: 4.7 µM
Activity [12]: Active
AUC [13]: 130 µM·h
Activity [14]: Non-Toxic
Activity [15]: Non-Toxic

Cc1c(CC(=O)O)c(=O)oc2c(C)c(OCc3cccc(C(F)(F)F)c3)ccc12
inhibition [2]: inactive
Activity [16]: Active
Cmax [17]: 70.2 µM
Tmax [18]: 48 min
AUC [19]: 69 µM·h
AUC [20]: 418 µM·h
Activity [21]: Active
Drug uptake [22]: Active
Tmax [23]: 48 min
Activity [24]: Active
